Data taken from ChEMBL document CHEMBL1126312, “Synthesis and evaluation of 3-substituted 17-methylmorphinan analogs as potential anticonvulsant agents” (J Med Chem, 1992).
Active and inactive are the calls of the source. The rule behind the calls is not given here.

Legend:
[1] = molecular target: Glutamate [NMDA] receptor; assay: (§1) Binding affinity against dextromethorpin binding site associated with N-methyl-D-aspartate glutamate receptor from guinea pig mitochondrial pellet P2 determined using [3H]1 as radioligand.; format: protein-complex assay, Cavia porcellus
In short: (§2)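 Guinea pig brain crude mitochondrial P2 fraction (11500g pellet, De Robertis-based) was used in Tris-HCl pH 7.4. [3H]dextromethorphan at 5 nM final was incubated with ~0.3 mg tissue for 20 min at 23 °C, with displacer at 10^-9–10^-5 M. Nonspecific binding was defined with 100 µM unlabelled ligand. Samples were filtered on GF/B and counted by scintillation.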

[2] = molecular target: Glutamate [NMDA] receptor; assay: Binding affinity against dextromethorpin binding site associated with N-methyl-D-aspartate glutamate receptor from guinea pig microsomal pellet (P3) using [3H]1 as radioligand.; design: species or system Cavia porcellus
In short: (§3)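 Guinea pig brain microsomal P3 fraction (100000g, 60 min pellet) was used in Tris-HCl pH 7.4. [3H]dextromethorphan at 5 nM final was incubated with ~0.5 mg tissue for 20 min at 23 °C, with displacer at 10^-9–10^-5 M. Nonspecific binding was defined with 100 µM unlabelled ligand. Samples were filtered on GF/B in cold Tris/choline chloride/Triton buffer and counted.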

[3] = molecular target: T1, Glutamate NMDA receptor (Rattus norvegicus) (UniProt P35439+Q00959+Q00960+Q00961+Q62645+Q8VHN2+Q9R1M7); assay: (§4) Binding affinity against PCP binding site associated with N-methyl-D-aspartate glutamate receptor from rat synaptic plasma membrane(SPM) determined using [3H]TCP as radioligand.
In short: (§5)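 Crude rat brain synaptic plasma membranes (cerebellum removed, extensively washed) were used in 5 mM Tris-HCl pH 7.4. [3H]TCP at 5 nM final was incubated with ~0.2 mg membranes for 60 min at 23 °C. Nonspecific binding was defined with cold phencyclidine. Samples were filtered on GF/B pre-soaked in 0.5% PEI, washed with 5 mM Tris pH 7.7 and counted.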

Glutamate NMDA receptor [4] = assay: Binding affinity against dextromethorpin binding site associated with N-methyl-D-aspartate glutamate receptor from rat brain using [3H]1 as radioligand.
In short: (§6)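 Rat brain membranes were the 100000g pellet of the 1000g supernatant, in 50 mM Tris-HCl pH 7.4. [3H]dextromethorphan (5 nM final) was incubated with ~0.3 mg membranes for 20 min at 23 °C, with displacer at 10^-9–10^-5 M. Nonspecific binding was defined with 100 µM unlabelled ligand. Samples were filtered on GF/B in cold Tris/choline chloride/Triton wash and counted by scintillation.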

Glutamate NMDA receptor [5] = assay: Binding affinity against glycine binding site associated with N-methyl-D-aspartate glutamate receptor from rat synaptic plasma membrane using [3H]glycine as radioligand.
Rattus norvegicus [6] = assay: Anticonvulsant activity in rat supramaximal electroshock (MES) test expressed as % rats protected at a dose of 50 mg/kg.; format: functional
In short: (§7)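 Rats were given the compound sc in freshly diluted normal saline (DMSO or HCl-assisted dissolution for some compounds) at 1-2 mL/kg. Vehicle-injected controls were run. Rats were tested at 30 min after injection. The read-out is the % of rats protected from convulsion in the MES test at the stated doses, with n = 10 rats.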

[7] = molecular target: T2, Glutamate [NMDA] receptor (Homo sapiens) (UniProt Q05586+Q12879+Q13224+O15399+O60391+Q14957+Q8TCU5); conditions: Cavia porcellus; 10e-5 M
[8] = molecular target: T2, Glutamate [NMDA] receptor (Homo sapiens); conditions: Cavia porcellus; Plasma; 10e-5 M
[9] = molecular target: T1, Glutamate NMDA receptor (Rattus norvegicus); conditions: 10e-5 M
[10] = molecular target: T1, Glutamate NMDA receptor (Rattus norvegicus); assay: Binding affinity against PCP binding site associated with N-methyl-D-aspartate glutamate receptor from rat synaptic plasma membrane(SPM) determined using [3H]TCP as radioligand; conditions: concentration not given here; in short: as §5
Glutamate NMDA receptor [11] = assay: Binding affinity against dextromethorpin binding site of N-methyl-D-aspartate glutamate receptor from rat brain using [3H]1; in short: as §6
[12] = molecular target: Glutamate [NMDA] receptor; assay: Inhibition of [3H]1 binding to dextromethorpin binding site of guinea pig microsomal pellet P3 N-methyl-D-aspartate glutamate receptor; design: species or system Cavia porcellus; in short: as §3
Glutamate NMDA receptor [13] = assay: Binding affinity against glycine binding site of N-methyl-D-aspartate glutamate receptor from rat synaptic plasma membrane(SPM) using [3H]glycine; NA = No effect
Rattus norvegicus [14] = assay: Anticonvulsant activity in rat supramaximal electroshock (MES) test within a dose range of 15-60 mg/kg administered subcutaneously; format: functional; conditions: sc
In short: (§8)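 The compound was given sc in freshly diluted normal saline at 1-2 mL/kg across the stated dose range, with vehicle-injected controls. MES protection was scored 30 min post-dose, with n = 10 rats. ED50 was derived from the dose-response and reported with 95% confidence limits, in mg/kg and µmol/kg.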

Rattus norvegicus [15] = assay: Anticonvulsant activity in rat supramaximal electroshock (MES) test within a dose range of 15-60 mg/kg.; format: functional; in short: as §8
Rattus norvegicus [16] = assay: Anticonvulsant activity in rat supramaximal electroshock (MES) test expressed as % rats protected at a dose of 10 and 25 mg/kg.; format: functional; in short: as §7
[17] = molecular target: T1, Glutamate NMDA receptor (Rattus norvegicus); assay: Binding affinity against PCP binding site associated with N-methyl-D-aspartate glutamate receptor from rat synaptic plasma membrane(SPM) determined using [3H]TCP as radioligand.;NA = No effect; conditions: concentration not given here; in short: as §5
Rattus norvegicus [18] = assay: Anticonvulsant activity in rat supramaximal electroshock (MES) test expressed as % rats protected at a dose of 1.25-10 mg/kg.; format: functional; in short: as §7
Rattus norvegicus [19] = assay: Anticonvulsant activity in rat supramaximal electroshock (MES) test expressed as % rats protected at a dose of 25-100 mg/kg.; format: functional; in short: as §7
Rattus norvegicus [20] = assay: Anticonvulsant activity in rat supramaximal electroshock (MES) test expressed as % rats protected at a dose of 25-50 mg/kg.; format: functional; in short: as §7
Rattus norvegicus [21] = assay: Anticonvulsant activity in rat supramaximal electroshock (MES) test expressed as % rats protected at a dose of 15-60 mg/kg.; format: functional; in short: as §7
Rattus norvegicus [22] = assay: Anticonvulsant activity in rat supramaximal electroshock (MES) test expressed as % rats protected at a dose of 40 mg/kg.; format: functional; in short: as §7
Glutamate NMDA receptor [23] = assay: as §4; in short: as §5
[24] = molecular target: T1, Glutamate NMDA receptor (Rattus norvegicus); assay: Binding affinity against dextromethorpin binding site associated with N-methyl-D-aspartate glutamate receptor from rat brain determined using [3H]1 as radioligand.; conditions: concentration not given here; in short: as §6
Rattus norvegicus [25] = assay: Anticonvulsant activity was determined in rat supramaximal electroshock (MES) test within a dose range of 15-60 mg/kg after (sc) administration; format: functional; in short: as §8
Rattus norvegicus [26] = assay: Anticonvulsant activity in rat supramaximal electroshock (MES) test expressed as % rats protected at a dose of 12.5-50 mg/kg.; format: functional; in short: as §7
[27] = molecular target: T1, Glutamate NMDA receptor (Rattus norvegicus); assay: as §4; conditions: concentration not given here
In short: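 Rat brain (minus cerebellum) crude synaptic plasma membranes, washed repeatedly in 5 mM Tris-HCl pH 7.4; about 0.2 mg incubated with 5 nM [3H]TCP for 60 min at 23 °C, 0.5 mL final volume. Displacers tested at 10^-9–10^-5 M; cold PCP defines nonspecific binding. Bound ligand collected by filtration on PEI-soaked GF/B filters and counted by scintillation.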

[28] = molecular target: T2, Glutamate [NMDA] receptor (Homo sapiens); assay: Binding affinity against dextromethorpin binding site associated with N-methyl-D-aspartate glutamate receptor from guinea pig microsomal pellet P3 determined using [3H]1 as radioligand.; conditions: Cavia porcellus; target entry is the homologue from another species; concentration not given here; in short: as §3
[29] = molecular target: T2, Glutamate [NMDA] receptor (Homo sapiens); assay: as §1; format: functional; conditions: Cavia porcellus; target entry is the homologue from another species; concentration not given here; in short: as §2
[30] = molecular target: T1, Glutamate NMDA receptor (Rattus norvegicus); assay: (§9) Binding affinity against glycine binding site associated with N-methyl-D-aspartate glutamate receptor from rat synaptic plasma membrane(SPM) determined using [3H]glycine as radioligand.;NA = No effect
Rattus norvegicus [31] = assay: Anticonvulsant activity in rat supramaximal electroshock (MES) test expressed as % rats protected at a dose of 2.5-50 mg/kg.; format: functional; in short: as §7
Rattus norvegicus [32] = assay: Anticonvulsant activity in rat supramaximal electroshock (MES) test expressed as % rats protected at a dose of 5-40 mg/kg.; format: functional; in short: as §7
[33] = molecular target: Glutamate [NMDA] receptor; assay: Binding affinity against dextromethorpin binding site associated with N-methyl-D-aspartate glutamate receptor from guinea pig mitochondriall pellet P2 determined using [3H]1 as radioligand.; format: protein-complex assay, Cavia porcellus; in short: as §2
Glutamate NMDA receptor [34] = assay: as §9
Rattus norvegicus [35] = assay: Anticonvulsant activity in rat supramaximal electroshock (MES) test expressed as % rats protected at a dose of 2.5-10 mg/kg.; format: functional; in short: as §7

SMILES	IC50 [1] [µM]	IC50 (Glutamate NMDA receptor [11]) [µM]	IC50 [12] [µM]	IC50 (Glutamate NMDA receptor [13])	ED50 (Rattus norvegicus [15]) [µmol/kg]	other results
CN1CCC23CCCCC2C1Cc1ccc(OCc2ccccc2)cc13 (centres undefined)	0.27					IC50 [2]: 0.15 µM; inhibition ([3]; concentration not given here): 39%; IC50 (Glutamate NMDA receptor [4]): 3.1 µM; IC50 (Glutamate NMDA receptor [5]): Not Active; Protection (Rattus norvegicus [6]): 30%
C[C@]12N[C@H](Cc3ccccc31)c1ccccc12						inhibition [7]: 19%; inhibition [8]: 20%; inhibition [9]: 42%
CCOc1ccc2c(c1)C13CCCCC1C(C2)N(C)CC3 (centres undefined)	0.09	0.42	0.13	Not Active	17.4	inhibition [10]: 75%; ED50 (Rattus norvegicus [14]): 5.6 mg/kg; Protection (Rattus norvegicus [16]): 90%
CC(C)Oc1ccc2c(c1)C13CCCCC1C(C2)N(C)CC3 (centres undefined)	0.15	0.88	0.12	Not Active	9.4	inhibition [17]: 59%; ED50 (Rattus norvegicus [14]): 3.9 mg/kg; Protection (Rattus norvegicus [18]): 90%
CN1CCC23CCCCC2C1Cc1ccccc13 (centres undefined)	1.7	1.3	1	Not Active		inhibition ([3]; concentration not given here): 53%; Protection (Rattus norvegicus [19]): 0%
CN1CCC23CCCCC2C1Cc1ccc(N=C=S)cc13 (centres undefined)	0.44	1.5	0.17	Not Active		inhibition ([3]; concentration not given here): 60%; Protection (Rattus norvegicus [20]): 0%
COc1ccc2c(c1)C13CCCCC1C(C2)N(C)CC3 (stereo not drawn) [RACEMETHORPHAN]	0.24		0.49	Not Active	109	ED50 (Rattus norvegicus [14]): 38 mg/kg; Protection (Rattus norvegicus [21]): 70%
CNc1ccc2c(c1)C13CCCCC1C(C2)N(C)CC3 (centres undefined)	0.48	3.6	1.3	Not Active		inhibition ([3]; concentration not given here): 43%; Protection (Rattus norvegicus [19]): 0%
CN(C)c1ccc2c(c1)C13CCCCC1C(C2)N(C)CC3 (centres undefined)	0.68	4.4	1.1	Not Active		inhibition [3]: 45 µM; Protection (Rattus norvegicus [22]): 40%
CN1CCC23CCCCC2C1Cc1ccc(N)cc13 (centres undefined)	6.4		4.4	Not Active	76	IC50 (Glutamate NMDA receptor [23]): 7.8 µM; inhibition [24]: 45%; ED50 (Rattus norvegicus [25]): 25 mg/kg; Protection (Rattus norvegicus [26]): 100%
CN(C)CCCN1c2ccccc2Sc2ccc(Cl)cc21 [CHLORPROMAZINE]	1.1	1.3	0.6	Not Active		inhibition [27]: 25%
CN1CCC23CCCCC2C1Cc1ccc(Cl)cc13 (centres undefined)	0.37	1.1	0.21	Not Active		IC50 (Glutamate NMDA receptor [23]): 5.5 µM; Protection (Rattus norvegicus [20]): 10%
c1ccc(C2(N3CCCCC3)CCCCC2)cc1 [PHENCYCLIDINE]						IC50 (Glutamate NMDA receptor [23]): 0.18 µM
CN1CCC23CCCCC2C1Cc1ccc(Oc2nc(-c4ccccc4)nc4ccccc24)cc13 (centres undefined)						inhibition [28]: 50%; inhibition [29]: 25%; inhibition [24]: 19%; inhibition [30]: inactive; Protection (Rattus norvegicus [31]): 10%
CCCCOc1ccc2c(c1)C13CCCCC1C(C2)N(C)CC3 (centres undefined)	0.16	1.5	0.1	Not Active		inhibition [10]: 58%; Protection (Rattus norvegicus [32]): 40%
CN1CC[C@]23CCCC[C@H]2[C@H]1Cc1ccc(O)cc13 [LEVORPHANOL]		7.7	2.7		12	IC50 (Glutamate NMDA receptor [23]): 1.2 µM; IC50 [33]: 2.5 µM; IC50 (Glutamate NMDA receptor [34]): Not Active; ED50 (Rattus norvegicus [14]): 5 mg/kg; Protection (Rattus norvegicus [35]): 90%
